In assay [1] the target is T1, Quinolone resistance protein NorA (Staphylococcus aureus) (UniProt P0A0J7).
T1 sequence (whole entry): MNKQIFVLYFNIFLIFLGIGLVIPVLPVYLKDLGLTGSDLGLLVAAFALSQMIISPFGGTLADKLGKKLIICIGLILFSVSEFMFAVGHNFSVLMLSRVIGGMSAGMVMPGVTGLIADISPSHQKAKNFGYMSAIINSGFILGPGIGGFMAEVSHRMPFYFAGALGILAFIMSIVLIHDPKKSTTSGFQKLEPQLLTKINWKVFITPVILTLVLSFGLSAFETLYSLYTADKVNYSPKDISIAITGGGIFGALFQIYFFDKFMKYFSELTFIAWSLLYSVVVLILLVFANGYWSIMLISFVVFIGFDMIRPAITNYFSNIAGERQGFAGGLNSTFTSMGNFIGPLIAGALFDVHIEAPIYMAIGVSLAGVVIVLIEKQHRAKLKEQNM
As to the kind of experiment: Inhibition of NorA efflux pump in Staphylococcus aureus 1199B after 24 hrs by broth checkerboard method.

Assay [2] has as its target T1, Quinolone resistance protein NorA (Staphylococcus aureus). The assay can be described thus: Inhibition of NorA efflux pump in Staphylococcus aureus 1199B assessed as reduction in MIC of ciprofloxacin by broth checkerboard method.
The target is the same in assay [3]. As to the kind of experiment: Inhibition of NorA efflux pump in Staphylococcus aureus 1199B assessed as reduction of ciprofloxacin MIC after 24 hrs by broth checkerboard method.
Assay [4] has the same target. As to the kind of experiment: Inhibition of NorA efflux pump in Staphylococcus aureus 1199B assessed as potentiation of ciprofloxacin-induced antimicrobial activity after 24 hrs by broth checkerboard method. In short, it runs like this:
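Potentiation factor was derived from 24 h, 37 °C checkerboard ciprofloxacin MICs against S. aureus 1199B in Mueller-Hinton broth. Each inhibitor-concentration column was weighted in ascending order: 10 for column 2 (50), adding 10 per column up to 70 for […] (0.8), so that activity at lower inhibitor concentrations counts more.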

Bounds are passed on as bounds.

Turning to `O=C(O)c1cn(C2CC2)c2cc(N3CCNCC3)c(F)cc2c1=O`, the MIC in assay [1] stood at 8 µg/mL.

Consider `NC(=O)c1ccc(NC(=O)/C=C/C=C/c2ccc3c(c2)OCO3)cc1`, for which the MEC in assay [2] is 25 µg/mL. In assay [3], the fold change (FC) is 2. Moreover, in assay [4], the PF came to 60 and the logPF was found to be 1.78. The MIC in assay [1] was more than 100 µg/mL.

`CC(=O)Nc1ccccc1NC(=O)CCCCc1ccc2c(c1)OCO2`: in assay [2], the MEC was found to be 50 µg/mL. Besides, the fold change (FC) in assay [3] came out at 2. Further, in assay [4], the PF stood at 20 and the logPF worked out at 1.3. The MIC in assay [1] was more than 100 µg/mL.

Turning to `CC(=O)Nc1cccc(NC(=O)/C=C/C=C/c2ccc3c(c2)OCO3)c1`, the MEC in assay [2] worked out at 12.5 µg/mL. Moreover, the fold change (FC) in assay [3] amounted to 4. Besides, in assay [4], the PF is 320 and the logPF is 2.51. In assay [1], the MIC is more than 100 µg/mL.

Take `O=C(/C=C/C=C/c1ccc2c(c1)OCO2)Nc1ccc(C(=O)Nc2ccccc2)cc1`: the MEC in assay [2] is 3.12 µg/mL. Moreover, the fold change (FC) in assay [3] stood at 2. Also, in assay [4], the PF stood at 360 and the logPF was determined as 2.56. In addition, in assay [1], the MIC is more than 100 µg/mL.

In the case of `N#Cc1cccc(NC(=O)/C=C/C=C/c2ccc3c(c2)OCO3)c1`, the MEC in assay [2] was determined as 50 µg/mL. Also, in assay [3], the fold change (FC) came to 8. In addition, in assay [4], the PF came to 660 and the logPF is 2.82. Moreover, the MIC in assay [1] was more than 100 µg/mL.

Turning to `CC(=O)Nc1ccccc1NC(=O)/C=C/C=C/c1ccc2c(c1)OCO2`, in assay [2], the MEC stood at 25 µg/mL. Moreover, the fold change (FC) in assay [3] turned out to be 4. In assay [4], the PF was found to be 260 and the logPF stood at 2.42. Moreover, the MIC in assay [1] was more than 100 µg/mL.

On to `O=C(/C=C/C=C/c1ccc2c(c1)OCO2)Nc1cccc(CO)c1`, for which the MEC in assay [2] came to 25 µg/mL. Besides, in assay [3], the fold change (FC) was 2. Besides, in assay [4], the PF was 60 and the logPF was determined as 1.78. The MIC in assay [1] is more than 100 µg/mL.

Consider `CC(C)CNC(=O)/C=C/C=C/c1ccc2c(c1)OCO2`, for which the MEC in assay [2] turned out to be 25 µg/mL. Besides, the fold change (FC) in assay [3] amounted to 2. Also, in assay [4], the PF came to 60 and the logPF was 1.78. For the same compound, the MIC in assay [1] was more than 100 µg/mL.

`O=C(/C=C/C=C/c1ccc2c(c1)OCO2)Nc1ccc(NC(=O)c2ccccc2)cc1`: in assay [2], the MEC was 3.12 µg/mL. Further, the fold change (FC) in assay [3] is 2. In assay [4], the PF came out at 300 and the logPF stood at 2.48. For the same compound, in assay [1], the MIC was more than 100 µg/mL.

`O=C(/C=C/C=C/c1ccc2c(c1)OCO2)N1CCOCC1`: the MEC in assay [2] is 50 µg/mL. Also, the fold change (FC) in assay [3] is 0. The MIC in assay [1] was more than 100 µg/mL.

With `N#Cc1ccc(NC(=O)/C=C/C=C/c2ccc3c(c2)OCO3)cc1`, the MEC in assay [2] is 25 µg/mL. Moreover, in assay [3], the fold change (FC) is 2. For the same compound, in assay [4], the PF came to 60 and the logPF was found to be 1.78. In addition, the MIC in assay [1] was more than 100 µg/mL.

For the compound `O=C(/C=C/C=C/c1ccc2c(c1)OCO2)Nc1ccccc1CO`, in assay [2], the MEC turned out to be 25 µg/mL. The fold change (FC) in assay [3] worked out at 2. Further, in assay [4], the PF is 60 and the logPF is 1.78. The MIC in assay [1] was more than 100 µg/mL.

Regarding `O=C(CCCCc1ccc2c(c1)OCO2)N1CCCCC1`, in assay [2], the MEC was 50 µg/mL. The fold change (FC) in assay [3] came out at 2. Besides, in assay [4], the PF was found to be 20 and the logPF was determined as 1.3. Further, the MIC in assay [1] was more than 100 µg/mL.

As to `O=C(/C=C/C=C/c1ccc2c(c1)OCO2)Nc1ccccc1`, the MEC in assay [2] was 50 µg/mL. In assay [3], the fold change (FC) was 4. Also, in assay [4], the PF stood at 140 and the logPF amounted to 2.15. Moreover, the MIC in assay [1] is more than 100 µg/mL.

`CCCNC(=O)/C=C/C=C/c1ccc2c(c1)OCO2`: the MEC in assay [2] was found to be 50 µg/mL. For the same compound, in assay [3], the fold change (FC) worked out at 0. Moreover, the MIC in assay [1] was more than 100 µg/mL.

Regarding `O=C(/C=C/C=C/c1ccc2c(c1)OCO2)N1CCCCC1`, the MEC in assay [2] came to 25 µg/mL. Moreover, in assay [4], the PF was found to be 60 and the logPF turned out to be 1.78. Also, in assay [1], the MIC is more than 100 µg/mL.

With `CCC(CO)NC(=O)/C=C/C=C/c1ccc2c(c1)OCO2` (stereo not drawn), the MEC in assay [2] was 50 µg/mL. Further, the fold change (FC) in assay [3] worked out at 0. The MIC in assay [1] was more than 100 µg/mL.

Consider `O=C(/C=C/C=C/c1ccc2c(c1)OCO2)Nc1ccc(CO)cc1`, for which, in assay [2], the MEC amounted to 6.25 µg/mL. Further, the fold change (FC) in assay [3] is 2. Further, in assay [4], the PF was found to be 200 and the logPF was found to be 2.3. For the same compound, the MIC in assay [1] is more than 100 µg/mL.

On to `CN1CCN(C(=O)/C=C/C=C/c2ccc3c(c2)OCO3)CC1`, for which the MEC in assay [2] amounted to 25 µg/mL. Moreover, the fold change (FC) in assay [3] was found to be 2. Besides, in assay [4], the PF is 60 and the logPF was 1.78. For the same compound, the MIC in assay [1] is more than 100 µg/mL.

On to `CC(C)CCNC(=O)/C=C/C=C/c1ccc2c(c1)OCO2`, for which the MEC in assay [2] is 25 µg/mL. Moreover, in assay [3], the fold change (FC) was found to be 2. In assay [4], the PF came to 60 and the logPF worked out at 1.78. In assay [1], the MIC was more than 100 µg/mL.

For the compound `CCC(CC)NC(=O)/C=C/C=C/c1ccc2c(c1)OCO2`, the fold change (FC) in assay [3] came out at 2. In assay [4], the PF stood at 60 and the logPF is 1.78.

In the case of `O=C(/C=C/C=C/c1ccc2c(c1)OCO2)NCC(O)c1ccccc1` (stereo not drawn), the MEC in assay [2] worked out at 50 µg/mL. Besides, the fold change (FC) in assay [3] is 4. Besides, in assay [4], the PF was found to be 140 and the logPF is 2.15. Besides, the MIC in assay [1] was more than 100 µg/mL.

For `CC(=O)Nc1ccc(NC(=O)/C=C/C=C/c2ccc3c(c2)OCO3)cc1`, the MEC in assay [2] stood at 25 µg/mL. Besides, the fold change (FC) in assay [3] was 4. In assay [4], the PF worked out at 260 and the logPF is 2.42. The MIC in assay [1] was more than 100 µg/mL.

Regarding `O=C(/C=C/C=C/c1ccc2c(c1)OCO2)Nc1ccc2ncsc2c1`, the MEC in assay [2] stood at 3.12 µg/mL. For the same compound, in assay [3], the fold change (FC) worked out at 2. Besides, in assay [4], the PF is 300 and the logPF is 2.48. Moreover, the MIC in assay [1] was more than 100 µg/mL.

Turning to `CCN(CC)C(=O)CCCCc1ccc2c(c1)OCO2`, the MEC in assay [2] amounted to 50 µg/mL. For the same compound, the fold change (FC) in assay [3] turned out to be 2. For the same compound, in assay [4], the PF came to 20 and the logPF worked out at 1.3. Further, the MIC in assay [1] is more than 100 µg/mL.

With `O=C(/C=C/C=C/c1ccc2c(c1)OCO2)Nc1nc2ccccc2s1`, the MEC in assay [2] was determined as 6.25 µg/mL. For the same compound, in assay [3], the fold change (FC) is 2. Also, in assay [4], the PF is 200 and the logPF came out at 2.3. In assay [1], the MIC is more than 100 µg/mL.

Take `CC(C)NC(=O)/C=C/C=C/c1ccc2c(c1)OCO2`: the MEC in assay [2] is 50 µg/mL. For the same compound, in assay [3], the fold change (FC) amounted to 0. The MIC in assay [1] was more than 100 µg/mL.

For `CCN(CC)C(=O)/C=C/C=C/c1ccc2c(c1)OCO2`, the MEC in assay [2] came out at 25 µg/mL. Moreover, the fold change (FC) in assay [3] is 2. Also, in assay [4], the PF turned out to be 60 and the logPF was 1.78. Besides, the MIC in assay [1] was more than 100 µg/mL.

Take `CC(O)CCNC(=O)/C=C/C=C/c1ccc2c(c1)OCO2` (stereo not drawn): the MEC in assay [2] was 25 µg/mL. The fold change (FC) in assay [3] worked out at 2. Besides, in assay [4], the PF turned out to be 60 and the logPF is 1.78. Besides, in assay [1], the MIC is more than 100 µg/mL.

As to `O=C(O)/C=C/C=C/c1ccc2c(c1)OCO2`, the MEC in assay [2] came to 50 µg/mL. Also, the fold change (FC) in assay [3] was found to be 0. Besides, in assay [1], the MIC is more than 100 µg/mL.

For the origin of these results see ChEMBL document CHEMBL1154079.
